Columns and labels:
[1] = test system: Trypanosoma brucei rhodesiense; experiment: In vitro inhibitory activity against Trypanosoma brucei rhodesiense evaluated in vitro
Mus musculus [2] = experiment: In vivo effect on average days of survival was measured upon oral dose at 400 mg/kg in STIB900 mouse model; type: functional
In short: (§1)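 Mice infected with T. b. rhodesiense STIB900 got four daily doses: intraperitoneal for the parent amidine (4 × 10 mg/kg), oral for the prodrugs (4 × 25, 4 × 50 or 4 × 100 mg/kg/day). Read-out is mean days of survival per group, followed to 60 days.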

Caco-2 [3] = experiment: Apparent permeability determined across the Caco-2 cell monolayers in both apical (AP) to basolateral (BL) directions; type: functional, cell-based; details: Homo sapiens
Mus musculus [4] = experiment: In vivo effect on average days of survival was measured upon intraperitoneal dose at 40 mg/kg in STIB900 mouse model; type: functional
In short: as §1

Caco-2 [5] = experiment: Apparent permeability determined across the Caco-2 cell monolayers in both basolateral (BL) to apical (AP) directions; type: functional, cell-based; details: Homo sapiens
Mus musculus [6] = experiment: In vivo effect (cures) determined by number of mice that survived (0) and are parasite free (8) for 60 days upon intraperitoneal dose, observed in STIB900 mouse model; type: functional
In short: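 T. b. rhodesiense STIB900 acute infection in mice, 4 mice per group (8 in one group). Four daily doses (4 × mg/kg/day); the parent amidine was given intraperitoneally and the prodrugs orally. A cure is a mouse surviving and parasite-free at 60 days, reported as cured/treated.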

Mus musculus [7] = experiment: In vivo effect (cures) determined by number of mice that survived (4) and are parasite free (4) for 60 days upon oral dose, observed in STIB900 mouse model
[8] = Half-life in human liver microsomes was determined; type: ADME, Microsome
In short: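 Substrate at 10 µM final (from 5 mM methanol stocks) in 100 mM potassium phosphate pH 7.4 with 0.2 mg/mL pooled human liver microsomes. Preincubated 5 min, then started with 1 mM NADPH. Samples taken at 0–90 min, quenched with acetonitrile on ice, centrifuged, and supernatant analysed by HPLC-UV or LC-MS. Half-life from substrate loss.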

Mus musculus [9] = experiment: In vivo effect on average days of survival was measured upon oral dose at 100 mg/kg in STIB900 mouse model; type: functional
In short: as §1

Mus musculus [10] = experiment: In vivo effect (cures) determined by number of mice that survived (2) and are parasite free (4) for 60 days upon oral dose, observed in STIB900 mouse model
Mus musculus [11] = experiment: In vivo effect (cures) determined by number of mice that survived (1) and are parasite free (4) for 60 days upon oral dose, observed in STIB900 mouse model
Mus musculus [12] = experiment: In vivo effect on average days of survival was measured upon oral dose at 200 mg/kg in STIB900 mouse model; type: functional
In short: as §1

Compound | IC50 [1] | Survival days (Mus musculus [2]) | Papp (Caco-2 [3]) | Survival days (Mus musculus [4]) | Papp (Caco-2 [5]) | Dose (Mus musculus [6]) | Dose (Mus musculus [7]) | half-life [8] | Survival days (Mus musculus [9]) | Dose (Mus musculus [10]) | Dose (Mus musculus [11]) | Survival days (Mus musculus [12])
N=C(NO)c1ccc(-c2ccc(-c3ccc(/C(N)=N\O)cc3)o2)cc1 | 66.4 µM | 50 |  |  |  |  |  |  |  |  |  | 
N=C(N)c1ccc(-c2ccc(-c3ccc(C(=N)N)cc3)o2)cc1 [FURAMIDINE] | 0.0045 µM |  | 3.8e-07 | >46 | 8.5e-07 | 40 mg/kg |  |  |  |  |  | 
CCONC(=N)c1ccc(-c2ccc(-c3ccc(C(=N)NOCC)cc3)o2)cc1 | 0.645 µM | >60 | 5.9e-06 |  | 3.7e-06 |  | 400 mg/kg | 32 min | 32 |  |  | 
CCCCCCONC(=N)c1ccc(-c2ccc(-c3ccc(C(=N)NOCCCCCC)cc3)o2)cc1 | 5.7 µM | 6 |  |  |  |  |  |  |  |  |  | 
CC(C)ONC(=N)c1ccc(-c2ccc(-c3ccc(C(=N)NOC(C)C)cc3)o2)cc1 | 12.6 µM | 48 |  |  |  |  |  |  |  | 400 mg/kg |  | 
CCCONC(=N)c1ccc(-c2ccc(-c3ccc(C(=N)NOCCC)cc3)o2)cc1 | 0.472 µM | >47.5 |  |  |  |  |  | 60 min |  |  | 400 mg/kg | 
CONC(=N)c1ccc(-c2ccc(-c3ccc(C(=N)NOC)cc3)o2)cc1 [PAFURAMIDINE] | 14.6 µM | >60 | 6.04e-05 |  | 3.75e-05 |  | 400 mg/kg | 4.16 min | >60 | 200 mg/kg | 100 mg/kg | >60
CCCCONC(=N)c1ccc(-c2ccc(-c3ccc(C(=N)NOCCCC)cc3)o2)cc1 | 1.9 µM | 9 |  |  |  |  |  |  |  |  |  | 

— ChEMBL document CHEMBL1137987, “O-alkoxyamidine prodrugs of furamidine: in vitro transport and microsomal metabolism as indicators of in vivo efficacy in a mouse model of Trypanosoma brucei rhodesiense infection” (J Med Chem, 2004)
